# From PubChem
# A selection: hits, their analogues and other compounds. The true share with any hit is near 3%.
# HIF act: HIF pathway transcriptional activation. activation, % at 7.5 µM (by protocol). hit rate 0.32% among 300,000. AID 1910. U2OS HRE-luciferase reporter, luminescence; normalized: DMSO 0%, desferrioxamine 100%;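 active means mean activation of at least 10% of the iron chelator positive control signal, with at least half of replicates also reaching 10%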
# NRP1-CendR mod: modulators of CendR peptide binding to human neuropilin-1; FAM-RPARPAR peptide binding to NRP-1, fluorescence polarization; O14786; inhibition, % at 25 µM; AID 602438; hit rate 0.85% among 360,000;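 active means inhibition or corrected inhibition above about 18%, plus a signal ratio from 0.5 to 1.5, limit read from the data, passing the limit was not always enough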
# Target sequence (O14786 whole entry, looked up): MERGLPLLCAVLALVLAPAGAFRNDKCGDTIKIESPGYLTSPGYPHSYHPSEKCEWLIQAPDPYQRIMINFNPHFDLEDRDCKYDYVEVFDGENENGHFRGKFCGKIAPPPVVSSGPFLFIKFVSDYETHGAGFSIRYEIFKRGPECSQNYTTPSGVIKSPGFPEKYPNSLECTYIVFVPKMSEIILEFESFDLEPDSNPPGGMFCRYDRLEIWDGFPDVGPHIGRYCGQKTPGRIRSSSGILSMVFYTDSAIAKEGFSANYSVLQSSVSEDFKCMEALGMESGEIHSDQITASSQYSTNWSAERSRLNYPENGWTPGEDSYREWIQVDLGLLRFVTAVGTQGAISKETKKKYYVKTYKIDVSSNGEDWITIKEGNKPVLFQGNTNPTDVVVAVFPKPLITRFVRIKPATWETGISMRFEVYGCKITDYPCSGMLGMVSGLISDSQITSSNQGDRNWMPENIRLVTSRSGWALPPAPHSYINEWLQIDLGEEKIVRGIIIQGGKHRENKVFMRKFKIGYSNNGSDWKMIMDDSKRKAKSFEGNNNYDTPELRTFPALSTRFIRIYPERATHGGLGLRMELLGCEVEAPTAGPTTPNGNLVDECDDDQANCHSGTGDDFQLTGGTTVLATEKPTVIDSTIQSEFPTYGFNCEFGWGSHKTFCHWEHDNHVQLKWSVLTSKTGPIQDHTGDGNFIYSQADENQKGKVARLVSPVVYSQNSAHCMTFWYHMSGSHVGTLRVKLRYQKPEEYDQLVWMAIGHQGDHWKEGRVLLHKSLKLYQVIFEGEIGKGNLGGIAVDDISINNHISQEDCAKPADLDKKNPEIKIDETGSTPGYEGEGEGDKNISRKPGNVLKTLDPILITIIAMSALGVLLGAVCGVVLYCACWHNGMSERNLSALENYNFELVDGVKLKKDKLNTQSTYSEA
# T cruzi repl: blocks replication of Trypanosoma cruzi | inhibition, % (no concentration beside the values) | T. cruzi beta-gal in NIH3T3, luminescence, 90 h | hit rate 1.4% among 300,000;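 active means mean inhibition across valid replicates above about 55%, limit read from the data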;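 further: signal also drops with host cell toxicity which is not excluded here; 0% = plate median of DMSO wells and 100% = zero luminescence signal; higher percent means less beta-gal luminescence so fewer parasites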
#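 Material: NIH/3T3 host cells with β-galactosidase reporter T. cruzi; Input: 5,000 host fibroblasts per well; Medium: DMEM, 2% fetal bovine serum; Compound: 50 nL DMSO compound solution per well; Schedule: 3 h host attachment, then at least 90 h co-culture; Detection: luminescent β-galactosidase signal after 60 min lysis.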
# V-ATPase pH: regulators of yeast V-ATPase proton transport | hit rate 0.37% among 350,000 | S. cerevisiae, pHLuorin cytosolic pH fluorescence | response, % at 10 µM; in the data active means response mostly above about 7.3%, no sharp cut-off; inactive means mostly below about 5.4%; further: actives read high
# CR mimetic SO: caloric restriction mimetics inhibiting age-related superoxide in yeast | superoxide response (% of plate mean), % at 10 µM | S. cerevisiae aged cells, superoxide DHE fluorescence; stronger effect = lower value | hit rate 0.18% among 330,000 | AID 2690;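 active means superoxide response under a set limit, about three screen SD below normal, cut at about 65% in these data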;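 further: yeast aged for seven days with compound at 30 °C before DHE staining; 100% = average MFI of all compound-treated wells on the plate with controls excluded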
# AI-2 QS mod: Vibrio harveyi AI-2 quorum sensing modulation; activity change, % at 7.5 µM; hit rate 0.4% among 300,000; Vibrio harveyi JMH597 AI-2 luminescence/OD600 ratio, 9 h; stronger effect = lower value; strain lacks LuxN and CqsS sensors; 0 = neutral-control median; in the data active means activity change below about -75%, passing the limit was not always enough;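 further: luminescence divided by OD600 gain over 9 h not by final OD600 alone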
# Starred values were filed as active, the others as inactive; . = no result given.
SMILES,HIF act,NRP1-CendR mod,T cruzi repl,V-ATPase pH,CR mimetic SO,AI-2 QS mod
Cc1ccc2c(c1)C1NC(=S)NC(C)(O2)C1C(=O)Nc1ccc(Cl)cc1 (stereo unspecified),51*,-3,13,8,107,24
CC(C)(C)OC(=O)[C@H](Cc1ccccc1)NC(=O)c1nc[nH]c1C(=O)N1CCc2ccccc2C1,-2,-1,-2,-3,108,11
Cc1ccc(S(=O)(=O)Oc2ccc(N3C(=O)C4C5CCC(C5)C4C3=O)cc2)cc1 (stereo unspecified),0,24*,15,2,91,19
COc1ccc(CNC(=O)CN(Cc2ccccc2)S(=O)(=O)c2ccc(Cl)cc2)cc1,0,13,74*,6,85,4
COc1ccccc1S(=O)(=O)Cc1ccc(C(=O)NCc2ccccc2)o1,0,9,2,1,133,12
O=C(N[C@@H](Cc1ccccc1)C(=O)OCc1ccccc1)c1nc[nH]c1C(=O)NC(c1ccccc1)c1ccccc1,-1,27*,-7,-1,.,20
CCCN(CCC)C(C)C(=O)NCC1(c2ccccc2)CCCC1 (stereo unspecified),719*,0,17,2,94,42
O=C1C=CC(=O)N1c1ccc(-c2nc3ccccc3o2)cc1,.,-24,.,20*,.,.
Cc1ccc(C)c(S(=O)(=O)N2CCN(CC(=O)NC(=O)NCc3ccccc3)CC2)c1,1,4,56*,0,102,-41
O=C(O)c1cccc(NC2=Nc3cccc4cccc2c34)c1,1,-14,-3,4,92,5
Cn1c(C(=O)NCc2cccnc2)cc2sc(Cl)cc21,1,7,61*,-1,96,11
CC1CC(=O)Nc2ccc([N+](=O)[O-])cc2N1C (stereo unspecified),0,-1,-10,-7,98,18
Cn1cnc2nc[nH]c2c1=S,.,10,.,-4,.,.
O=C(NCc1ccccc1)C1CCN(S(=O)(=O)c2ccc(N3CCCC3=O)cc2)CC1,0,4,0,-1,88,-1
OCC1CCN(Cc2nc(Cc3ccccc3Cl)no2)CC1,1,-17,-21,2,109,10
NC(=S)N/N=C/c1ccc(-n2nncc2-c2ccc(Cl)cc2)cc1,0,-16,57*,3,98,13
O=C(Nc1ccccc1)Nc1cccc2nsnc12,11*,-7,1,-1,91,10
CCc1ccc(N2CC(C(=O)Nc3ccc(F)cc3)CC2=O)cc1 (stereo unspecified),0,0,-15,-2,100,12
O=C1c2ccccc2C2=Nc3ccccc3SC(c3cccc(F)c3)C12 (stereo unspecified),4,-10,56*,0,109,38
O=[N+]([O-])c1cccc(C(=Nc2ccccc2Cl)NO)c1,0,8,11,0,97,-91*
COc1ccc(/C=N\NC(=O)c2ccccc2F)cc1COc1ccc(F)cc1F,2,6,15,4,98,21
COC(=O)[C@@]12CCCCN1[C@H](c1ccc(-c3cccc(Cl)c3)c(OC)c1)[C@@H]1C(=O)N(C)C(=O)[C@@H]12,-2,-12,56*,0,101,10
CC1(OC(=O)CCc2ccccc2)C(=O)C=C2C=C(c3ccc(C#N)cc3)N(CC3CC3)C=C2C1=O (stereo unspecified),-1,18,0,-1,101,24
O=C1CC(c2ccccc2)CC(O)=C1C=NCc1ccco1 (stereo unspecified),0,4,-15,-2,85,-40
COc1ccc(C(=O)c2ccc([N+](=O)[O-])cc2Cl)cc1,0,-3,60*,4,93,12
SMILES,HIF act,NRP1-CendR mod,T cruzi repl,V-ATPase pH,CR mimetic SO,AI-2 QS mod
N/C(=N\OC(=O)c1ccc(Cl)cc1)c1ccccn1,-3,20*,2,3,115,20
O=C(/C=C/c1ccccc1)NC(=S)NNC(=O)c1cnccn1,-1,3,50,-1,70,-8
Cc1ccc(S(=O)(=O)Oc2ccccc2[N+](=O)[O-])cc1,.,20*,.,1,.,.
COc1ccc(-c2c[n+]3c(n2-c2ccccc2)SCC3)cc1OC,0,-8,7,-1,94,6
CCN1CCN(c2ccc(S(=O)(=O)N3CCCCC3)cc2NC(=O)Cc2ccc(Cl)c(Cl)c2)CC1,0,11,63*,8,107,-11
COc1cccc(C2C3=C(N=C4SCC(=O)N42)c2ccccc2CC3)c1OC (stereo unspecified),0,9,13,-4,95,8
Cc1cnc(CNc2nc3cc(-c4ccccc4C)sc3c(=O)n2C)cn1,.,28*,.,.,.,.
COc1ccc(N(CC(=O)Nc2nccs2)S(=O)(=O)c2c(C)nn(C)c2C)cc1,.,4,.,14*,102,.
O=C(N/N=C/c1c[nH]c2ccccc12)c1cc(-c2ccc3ccccc3c2)n[nH]1,0,3,-35,1,80,-79*
O=C(Nc1nnc(SCc2ccccc2)s1)C1=COCCO1,1,24*,4,-1,96,29
C/C(CC1CC(C)OC1=O)=N\NC(N)=S (stereo unspecified),0,-2,-9,1,95,13
Cc1ccc(NCC(=O)N/N=C\c2ccc([N+](=O)[O-])o2)cc1,0,-19,52,5,104,74
Cc1cc(C(C)(C)C)ccc1OCCCCN1CCCC1,-1,-3,46,-3,100,37
COc1ccc(NC(=O)CSc2ccc3nnc(CCNC(=O)c4ccccc4)n3n2)cc1,0,9,1,3,107,1
CCOC(=O)c1ccc(NC(=O)C2(c3ccc(OC)cc3)CCCC2)cc1,0,10,26,-3,110,42
CC(=O)N1N=C(c2cccc([N+](=O)[O-])c2)OC1c1ccc(Br)cc1 (stereo unspecified),0,-9,-4,-1,101,2
Cc1cccc(CSc2nc(N)c(C#N)c(-c3cccs3)c2C#N)c1,-1,-7,68*,-2,109,19
O=C(CN(C(=O)CCC(=O)Nc1nccs1)c1ccc(F)cc1)NCC1CCCO1 (stereo unspecified),0,13,0,0,112,1
COC(C[C@@H](O)C[C@H](O)[C@@H](C)OCc1ccccc1)OC,0,21*,10,2,.,24
Oc1c(Cl)cc(CN2CCOCC2)c2cccnc12,.,-3,.,0,103,.
Cc1cccc(NC(=O)c2nc[nH]c2C(=O)NCCCCCNC(=O)OC(C)(C)C)c1,.,-2,.,2,122,.
Nc1cc(Cl)nc(N/N=C/c2c(O)ccc3ccccc23)n1,13*,-3,8,-1,117,35
Cc1ccc(C(=O)N/C(=C\c2sccc2C)C(=O)NCc2ccco2)cc1,0,39*,9,19,100,40
CCN(CC)c1ccc(CNc2nc3ccccc3n2C(C)C)cc1,0,-11,-7,1,88,15
